Measurements taken from ChEMBL document CHEMBL1641463, “Discovery of a series of potent arylthiadiazole H(3) antagonists” (Bioorg Med Chem Lett, 2011).

How the values were obtained:
Histamine H3 receptor = Histamine H3 receptor (Homo sapiens, UniProt Q9Y5N1); assay: Displacement of [3H]-N-alpha-methylhistamine from human recombinant histamine H3 receptor expressed in HEK cells after 30 mins by scintillation counting; format: cell-based, HEK293
Summary of the method: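 P2 membrane pellet from HEK cells expressing recombinant human H3, 3 µg protein per well, in 50 mM Tris–HCl pH 7.4 with 1 nM [3H]N-methylhistamine (82 Ci/mmol). Compound tested at half-log steps across five orders of magnitude. Nonspecific binding defined with 10^-5 M thioperamide. 30 min at 30 °C, then filtration on 0.3% PEI-soaked GF/B filters, three buffer rinses, scintillation counting. Ki from nonlinear least-squares curve fit.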

[1] = AUC (0 to 6 hrs) in rat at 10 mg/kg, po; format: ADME, organism-based; set-up: time < 6 hr, dose 10 mg/kg, route oral; settings: plasma
Summary of the method: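 Rat exposure measured after a 10 mg/kg oral dose; AUC taken over 0–6 h, in ng·h/ml.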

Cytochrome P450 2C9 = Cytochrome P450 2C9 (Homo sapiens, UniProt P11712); assay: Inhibition of CYP2C9; format: ADME
Summary of the method: (§1)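 CYP3A4, 2D6 and 2C9 inhibition tested under both pre-incubation and co-incubation conditions.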

[2] = Drug level in mouse brain at 10 mg/kg, po after 4 hrs; format: ADME, organism-based; set-up: dose 10 mg/kg, route oral; settings: read-out: Drug uptake
Summary of the method: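 Mouse brain concentration measured 4 h after a 10 mg/kg oral dose, in ng/g.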

Cytochrome P450 3A4 = Cytochrome P450 3A4 (Homo sapiens, UniProt P08684); assay: Inhibition of CYP3A4; format: ADME; summary of the method: as §1
[3] = target: Histamine H3 receptor (Mus musculus) (UniProt P58406); assay: Displacement of [3H]-N-alpha-methylhistamine from histamine H3 receptor in […] mouse cortex after 4 hrs by scintillation counting
Summary of the method: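 Ex vivo binding in cortex dissected from individual ICR mice, read at 4 h. Cortex homogenized in ice-cold 50 mM Na2HPO4–KH2PO4 pH 6.8 and frozen at −80 °C for at least 12 h; protein measured by BCA. Homogenate incubated 30 min at room temperature with 1 nM [3H]N-methylhistamine and 0.1% BSA; thioperamide defines nonspecific binding. Quadruplicates, filtered on PEI-presoaked GF/B; specific = total − nonspecific.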

Cytochrome P450 2D6 = Cytochrome P450 2D6 (Homo sapiens, UniProt P10635); assay: Inhibition of CYP2D6; format: ADME; summary of the method: as §1
Cytochrome P450 2D6, sequence (P10635 whole entry): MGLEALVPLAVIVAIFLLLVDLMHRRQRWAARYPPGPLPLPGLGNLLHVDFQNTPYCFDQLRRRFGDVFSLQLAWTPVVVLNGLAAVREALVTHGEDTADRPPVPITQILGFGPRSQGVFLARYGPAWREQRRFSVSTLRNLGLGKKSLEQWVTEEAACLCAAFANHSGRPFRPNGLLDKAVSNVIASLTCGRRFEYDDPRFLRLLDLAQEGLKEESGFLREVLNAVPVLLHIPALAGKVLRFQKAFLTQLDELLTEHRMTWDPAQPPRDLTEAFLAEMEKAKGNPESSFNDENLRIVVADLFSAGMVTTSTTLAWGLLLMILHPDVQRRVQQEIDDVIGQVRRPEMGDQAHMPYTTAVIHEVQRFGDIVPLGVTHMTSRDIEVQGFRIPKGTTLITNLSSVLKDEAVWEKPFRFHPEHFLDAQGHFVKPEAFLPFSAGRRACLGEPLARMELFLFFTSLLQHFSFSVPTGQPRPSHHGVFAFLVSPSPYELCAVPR

Cytochrome P450 3A4, sequence (P08684 whole entry): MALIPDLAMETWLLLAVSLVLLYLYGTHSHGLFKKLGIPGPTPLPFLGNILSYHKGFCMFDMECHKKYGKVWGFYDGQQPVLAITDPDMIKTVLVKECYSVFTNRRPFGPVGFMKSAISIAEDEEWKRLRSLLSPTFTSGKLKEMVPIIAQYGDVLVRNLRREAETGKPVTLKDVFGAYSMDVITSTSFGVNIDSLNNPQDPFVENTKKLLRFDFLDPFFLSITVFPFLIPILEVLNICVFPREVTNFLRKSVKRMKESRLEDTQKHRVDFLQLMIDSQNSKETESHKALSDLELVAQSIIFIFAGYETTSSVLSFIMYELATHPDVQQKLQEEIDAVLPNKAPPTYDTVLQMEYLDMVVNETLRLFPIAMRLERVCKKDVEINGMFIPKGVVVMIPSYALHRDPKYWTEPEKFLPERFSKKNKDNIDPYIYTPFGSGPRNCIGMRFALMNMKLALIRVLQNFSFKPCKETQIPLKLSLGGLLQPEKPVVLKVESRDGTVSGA
Cytochrome P450 2C9, sequence (P11712 whole entry): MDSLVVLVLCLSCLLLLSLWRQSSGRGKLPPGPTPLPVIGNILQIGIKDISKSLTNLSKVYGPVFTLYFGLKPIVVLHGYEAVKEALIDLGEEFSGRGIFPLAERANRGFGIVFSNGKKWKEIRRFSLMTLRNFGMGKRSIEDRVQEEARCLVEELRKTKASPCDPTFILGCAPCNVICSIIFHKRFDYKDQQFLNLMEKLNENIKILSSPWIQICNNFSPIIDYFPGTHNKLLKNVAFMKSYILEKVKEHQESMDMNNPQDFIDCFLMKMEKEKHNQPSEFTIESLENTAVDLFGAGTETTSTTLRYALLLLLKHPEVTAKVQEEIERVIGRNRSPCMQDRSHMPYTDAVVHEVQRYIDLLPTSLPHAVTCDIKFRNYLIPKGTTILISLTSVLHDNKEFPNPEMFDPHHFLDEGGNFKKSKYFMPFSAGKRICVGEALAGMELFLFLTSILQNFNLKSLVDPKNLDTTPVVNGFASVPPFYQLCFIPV
Histamine H3 receptor, sequence (Q9Y5N1 whole entry): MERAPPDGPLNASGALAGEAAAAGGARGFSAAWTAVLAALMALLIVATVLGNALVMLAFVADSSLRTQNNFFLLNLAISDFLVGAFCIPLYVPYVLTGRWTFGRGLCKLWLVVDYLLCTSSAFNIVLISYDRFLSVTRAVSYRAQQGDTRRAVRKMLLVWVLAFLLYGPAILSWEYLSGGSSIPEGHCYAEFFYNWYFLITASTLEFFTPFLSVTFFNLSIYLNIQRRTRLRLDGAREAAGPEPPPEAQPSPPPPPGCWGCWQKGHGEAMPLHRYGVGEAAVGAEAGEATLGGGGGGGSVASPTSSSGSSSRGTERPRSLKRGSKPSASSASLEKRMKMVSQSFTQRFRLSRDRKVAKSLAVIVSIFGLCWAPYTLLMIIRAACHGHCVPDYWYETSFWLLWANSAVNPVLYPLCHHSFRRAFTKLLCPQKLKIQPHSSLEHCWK
Histamine H3 receptor (Mus musculus), sequence (P58406 whole entry): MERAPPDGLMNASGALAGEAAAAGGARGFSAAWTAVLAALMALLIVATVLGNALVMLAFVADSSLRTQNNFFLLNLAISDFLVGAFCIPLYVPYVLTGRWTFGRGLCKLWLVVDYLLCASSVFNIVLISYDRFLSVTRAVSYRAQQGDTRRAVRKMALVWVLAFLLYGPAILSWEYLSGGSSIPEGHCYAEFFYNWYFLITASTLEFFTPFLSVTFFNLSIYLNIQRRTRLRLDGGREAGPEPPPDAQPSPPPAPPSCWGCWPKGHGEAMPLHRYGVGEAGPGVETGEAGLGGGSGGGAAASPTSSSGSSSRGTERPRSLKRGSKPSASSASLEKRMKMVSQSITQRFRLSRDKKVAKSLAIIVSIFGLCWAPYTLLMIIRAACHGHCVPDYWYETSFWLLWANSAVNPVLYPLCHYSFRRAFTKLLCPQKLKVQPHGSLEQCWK

SMILES	Ki (Histamine H3 receptor)	also measured
COc1ccc(-c2nnc(N3CCC(N4CCCC4)CC3)s2)cc1	0.601 µM	–
Clc1cc(Cl)cc(-c2nnc(N3CCC(N4CCCCC4)CC3)s2)c1	0.072 µM	–
COc1cc(Cl)cc(-c2nnc(N3CCC(N4CCCCC4)CC3)s2)c1	0.012 µM	AUC(0-t) at 6 h [1]: 0.379 µg·h/mL; INH (Cytochrome P450 2C9): > 20 µM; concentration at 4 h [2]: 9030 ng/g; INH (Cytochrome P450 3A4): > 20 µM; Activity [3]: 90%; INH (Cytochrome P450 2D6): > 20 µM
COc1ccccc1-c1nnc(N2CCC(N3CCCCC3)CC2)s1	0.04 µM	–
Cc1cccc(-c2nnc(N3CCC(N4CCCCC4)CC3)s2)c1	0.06 µM	–
Clc1ccccc1-c1nnc(N2CCC(N3CCCCC3)CC2)s1	0.069 µM	–
COc1ccc(-c2nnc(N3CCN(C4CCCC4)CC3)s2)cc1	0.182 µM	–
CCN1CCN(c2nnc(-c3ccc(OC)cc3)s2)CC1	0.162 µM	–
CC(=O)c1ccccc1-c1nnc(N2CCC(N3CCCCC3)CC2)s1	0.0084 µM	–
O=C(Nc1nnc(N2CCC(N3CCCCC3)CC2)s1)NC1CCCC1	0.0486 µM	INH (Cytochrome P450 2C9): > 20 µM; INH (Cytochrome P450 3A4): > 20 µM; INH (Cytochrome P450 2D6): > 20 µM
Fc1ccc(-c2nnc(N3CCC(N4CCCCC4)CC3)s2)cc1	0.039 µM	–
N#Cc1cc(C#N)cc(-c2nnc(N3CCC(N4CCCCC4)CC3)s2)c1	0.023 µM	–
N#Cc1ccc(-c2nnc(N3CCC(N4CCCCC4)CC3)s2)cc1	0.0364 µM	–
N#Cc1cccc(-c2nnc(N3CCC(N4CCCCC4)CC3)s2)c1	0.0426 µM	–
COc1ncc(-c2nnc(N3CCC(N4CCCCC4)CC3)s2)s1	0.028 µM	–
COc1cc(OC)cc(-c2nnc(N3CCC(N4CCCCC4)CC3)s2)c1	0.015 µM	–
COc1ccc(-c2nnc(N3CCN4CCCC4C3)s2)cc1 (stereo not given)	0.653 µM	–
COc1cccc(-c2nnc(N3CCC(N4CCCCC4)CC3)s2)c1	0.0319 µM	–

SMILES	Ki (Histamine H3 receptor)	also measured
c1cnc(-c2nnc(N3CCC(N4CCCCC4)CC3)s2)nc1	0.103 µM	–
Cc1ccc(-c2nnc(N3CCC(N4CCCCC4)CC3)s2)cc1	0.163 µM	–
c1ccc(-c2nnc(N3CCC(N4CCCCC4)CC3)s2)cc1	0.0801 µM	–
CC(=O)c1ccc(-c2nnc(N3CCC(N4CCCCC4)CC3)s2)cc1	0.065 µM	–
Cc1cccc(-c2nnc(N3CCC(N4CCCCC4)CC3)s2)n1	0.0061 µM	–
COc1ccc(-c2nnc(N3CCC(N4CCCCC4)CC3)s2)cc1	0.0401 µM	–
c1n[nH]cc1-c1nnc(N2CCC(N3CCCCC3)CC2)s1	0.192 µM	–
Clc1ccc(-c2nnc(N3CCC(N4CCCCC4)CC3)s2)cc1	0.161 µM	–
c1ccc(-c2nnc(N3CCC(N4CCCCC4)CC3)s2)nc1	0.03 µM	–
Fc1cccc(-c2nnc(N3CCC(N4CCCCC4)CC3)s2)c1	0.062 µM	–
Cc1ccccc1-c1nnc(N2CCC(N3CCCCC3)CC2)s1	0.036 µM	–
COc1cc(F)cc(-c2nnc(N3CCC(N4CCCCC4)CC3)s2)c1	0.016 µM	–
CC(=O)c1cccc(-c2nnc(N3CCC(N4CCCCC4)CC3)s2)c1	0.004 µM	–
Clc1cccc(-c2nnc(N3CCC(N4CCCCC4)CC3)s2)c1	0.049 µM	–
COc1cc(C#N)cc(-c2nnc(N3CCC(N4CCCCC4)CC3)s2)c1	0.012 µM	–
COc1cccc(-c2nnc(N3CCC(N4CCCCC4)CC3)s2)n1	0.0035 µM	INH (Cytochrome P450 2C9): > 20 µM; concentration at 4 h [2]: 1530 ng/g; INH (Cytochrome P450 3A4): > 20 µM; Activity [3]: 74%; INH (Cytochrome P450 2D6): > 20 µM
Fc1ccccc1-c1nnc(N2CCC(N3CCCCC3)CC2)s1	0.036 µM	–
Fc1cc(F)cc(-c2nnc(N3CCC(N4CCCCC4)CC3)s2)c1	0.05 µM	–
